# Only some compounds are listed: those with a hit (about 8.4% of all), similar ones and a draw of the others.
# E coli WT exp: growth inhibitors of wild-type E. coli, primary screen, strain BW25113, expanded library, OD600 | OD600 absorbance | growth inhibition, % at 100 µM | hit rate 0.15% among 98,000;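 active = growth inhibition above about 50% at one test dose, limit read from the data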;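 note: growth measured after 20 h incubation at 37 °C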
# PostGolgi yeast: phenotypic screen on post-Golgi transport, primary screen; post-Golgi transport phenotypic cell assay; inhibition, % at 10 µM; hit rate 0.9% among 98,000; AID 739, 2007;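 note: yeast cells grown in 1536-well plates; yeast grown about 18 h at 30C before absorbance read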
# PostGolgi ctrl: growth inhibition of yeast control strain, primary screen, counter-screen for post-Golgi transport modulator project; efflux-deficient yeast background strain, growth absorbance A615, 16 h; inhibition, % at 10 µM; hit rate 5% among 98,000; AID 738, 2007
# Cav3 T inh: Cav3.2 calcium influx blockers – cell-based, Fluo-4 calcium fluorescence, FDSS, MLSMR library, primary screen; Voltage-dependent T-type calcium channel subunit alpha-1H (Homo sapiens), O95180; Cav3.2-expressing cells; hits give low values; B-score at 10 µM; hit rate 4% among 100,000;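 active = single-dose well whose peak fluorescence ratio is a statistical outlier from its plate by either plate-standardised score or position-corrected B-score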
# Ecoli tolC: growth inhibitors of E. coli tolC mutant, primary screen, strain BW25113 ΔtolC::kan, 384-well; OD615; AID 573, 2007; growth inhibition, % at 10 µM (by protocol); hit rate 2.2% among 65,000;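 active = growth inhibition at or above a cutoff equal to the mean over every tested compound plus 3 SD, cut at about 60% in these data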;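 note: growth measured after 20 h incubation at 37 °C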
#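 System: E. coli ΔtolC::kan strain BW25113; Buffer or medium: LB broth supplemented with 50 µg/mL kanamycin; Compound: 10 µM final, single dose; Incubation: bacterial growth with compound for 20 h at 37 °C; Signal: A615 absorbance measurement; Evaluation: growth inhibition in percent.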
# Starred values were filed as active, the others as inactive; . = no result given. Cut-off read from the data, not from the text of the source, unless noted: active = inhibition above about 30%; inactive = the rest.
SMILES,E coli WT exp,PostGolgi yeast,PostGolgi ctrl,Cav3 T inh,Ecoli tolC
NS(=O)(=O)c1ccc(N2N=C(c3ccc(Br)cc3)CC2c2ccc(F)cc2)cc1 (configuration not stated),-9,16,86*,-0.12,.
CCOC(=O)N1CCC(NC(=O)c2cnc3n(c2=O)CCS3)CC1,.,.,.,-0.046,-6
N/C(Cc1ccc([N+](=O)[O-])cc1)=N\OC(=O)c1ccc2ccccc2c1,1,13,72*,-1.8,.
CCn1c(Cc2ccc(OC)cc2)nnc1SCC(=O)Nc1nc2ccccc2s1,-3,3,3,-0.2,-8
COc1ccc(OC)c(NC(=O)C2C3CCC(O3)C2C(=O)O)c1 (configuration not stated),3,7,13,.,-6
COc1ccc(-n2c(Cn3c(=O)sc4ccccc43)nnc2SCC(=O)N2CCOCC2)cc1,3,2,-7,-0.11,-10
COCCn1nnnc1C(C(C)C)N(Cc1ccccc1)Cc1cc2cc(OC)ccc2[nH]c1=O (configuration not stated),-2,-3,-2,-4*,76*
O=C(NC1CC1)C1=C[C@@H](c2ccc3c(c2)OCO3)C[C@@H](OCc2ccc(CO)cc2)O1,.,.,.,0.51,.
COc1c(Cl)cc(C(=O)Nc2ccccc2C(=O)O)cc1Cl,-10,9,2,-1.7,.
Cc1ccc(/C=C/C(=O)O)cc1S(=O)(=O)N(CCO)CCO,.,.,.,-0.21,.
CCOc1ccccc1NC(=O)CC1NCCNC1=O (configuration not stated),-4,5,15,0.6,3
N/C(Cc1ccc([N+](=O)[O-])cc1)=N\OC(=O)C(c1ccccc1)c1ccccc1,-3,-10,33*,-3.4*,.
COC(=O)c1cc(OC)c(OC)cc1NC(=O)CN1CCCCC1,3,0,16,0.22,-7
Cc1cc(NC(=O)CCC(=O)N(Cc2cccs2)C(C(=O)NC2CCCC2)c2cccnc2)no1 (configuration not stated),-2,1,1,1.7,.
Cc1cc(C)cc(NC(=O)CN2CCc3ccccc3C2)c1,14,-23,16,-3,.
Cc1ccc(S(=O)(=O)N(C)CC(=O)Nc2ccncc2)cc1,3,-4,6,0.046,-6
CCC(c1nnnn1C1CCCC1)N1CCN(c2ccccc2F)CC1 (configuration not stated),-4,2,27,.,7
CCC(NC(=O)Cn1cnc2c(=O)n(C)c(=O)n(C)c21)c1ccccc1 (configuration not stated),-11,3,11,0.65,-7
Cc1cc(NC(=O)Cn2nc3c(cc2=O)CCCC3)ccc1Br,8,-3,19,-6.2*,53
CC(C)C[C@@H](CSc1ccc(Br)cc1)N1CCN(CC(C)C)CCC1=O,.,.,.,-1.3,.
CCN(CCCNC(=O)C1CCC(=O)N1Cc1ccccc1Cl)c1cccc(C)c1 (configuration not stated),2,1,4,-1.3,.
CCOc1ccc2c(c1)sc(=NC(=O)C1CC1)n2C,-1,6,6,-1.5,-1
NC1=NS(=O)(=O)NC1c1cccc(Cl)c1 (configuration not stated),5,-2,1,0.052,.
Cc1cc(C(=O)NCC(=O)OC(C(=O)Nc2cc(C(F)(F)F)ccc2Cl)c2ccccc2)ccc1[N+](=O)[O-] (configuration not stated),-18,-3,-4,-9*,.
C/C(CCc1ccc2c(c1)OCO2)=N\N=C(/N)SC1CC(=O)N(c2ccc(Cl)cc2)C1=O (configuration not stated),1,-10,27,-4.1*,.
SMILES,E coli WT exp,PostGolgi yeast,PostGolgi ctrl,Cav3 T inh,Ecoli tolC
CCn1c(=NC(=O)CSC(C)=O)sc2cc(OC)ccc21,2,3,10,-6.7*,5
CCn1c2ccccc2c2cc(/C=N/n3cn[nH]c3=S)ccc21,7,4,43*,-0.96,.
O=C(NC1CCC(NC(=O)C2CCCO2)CC1)C1CCCO1 (configuration not stated),5,-1,6,-0.012,-13
Cc1ccc(C(=O)CC2(O)C(=O)N(CN3CCOCC3)c3ccccc32)cc1 (configuration not stated),-4,-3,-6,0.19,-14
Cc1cc(C)cc(Oc2ncnc3c2ncn3Cc2c(Cl)cccc2Cl)c1,-2,-1,34*,-3.9,.
COc1cc(S(=O)(=O)NCCN2CCOCC2)c(OC)cc1Cl,7,-3,32*,-0.56,-2
Cc1onc(-c2ccccc2Cl)c1C(=O)Nc1cccc2cccnc12,-6,0,33*,-3,30
CCCN(CC(=O)Nc1c(C)cccc1CC)C(=O)SCC,-1,2,3,-0.92,.
CCN1/C(=C(\O)c2ccccc2)C(=O)c2ccccc2S1(=O)=O,12,11,23,-3.8*,89*
O=C1CSC(c2ccccc2F)N1c1cc(Cl)ccc1O (configuration not stated),5,1,13,-3.7*,8
COc1ccc(NC(=O)c2cc(-c3cc(C)cc(C)c3O)n[nH]2)cc1Cl,-1,28,10,-0.77,96*
CC(/C=C1\SC(=O)N(CC(=O)Nc2cccc(O)c2)C1=O)=C\c1ccccc1,-7,0,31*,-1.8,.
CCCc1c(O)c2ccccc2n(-c2ccccc2)c1=O,-1,-23,19,1.4,.
O=C(Nc1ccc2nsnc2c1)c1cccs1,14,-3,40*,-0.97,29
CSc1ccc(S(=O)(=O)N2CCN(Cc3ccc4c(c3)OCO4)CC2)cc1,-12,55*,53*,-3.9,35
CCOc1ccc(C(F)(F)F)cc1NC(=O)c1ccc(OC)c([N+](=O)[O-])c1,-1,-3,-3,-1.6,.
COc1ccc2c(Cl)c(C(=O)NCCCn3ccnc3)sc2c1,-6,0,27,-1.3,12
CC(=O)Nc1ccccc1-c1nc2ccc(C(=O)N3CCN(c4cc(C)ccc4C)CC3)cc2[nH]c1=O,-8,-6,7,-3.7*,.
Cn1c(SCC(=O)c2ccc3c(c2)OCO3)nnc1C1COc2ccccc2O1 (configuration not stated),-13,-5,-4,-0.0098,-2
O=[N+]([O-])c1ccc(C2CCCC/C2=N/OCc2ccc(F)cc2)c([N+](=O)[O-])c1 (configuration not stated),2,18,5,-5.4*,.
COc1ccccc1-n1nnnc1SCc1cc2c(cc1Br)OCO2,-7,0,15,-1.4,43
CC(C)[C@H](NC(=O)OC(C)(C)C)c1nnc(S(=O)(=O)Cc2c(F)cccc2Cl)o1,.,.,.,-1.2,35
COc1ccc(C2CC(c3cccc(OC)c3OC)n3nnnc3N2)cc1 (configuration not stated),-8,4,12,1.6,14
CC(C)c1nc(N2CCOCC2)c(C#N)c2c1CCCC2,-2,-5,10,-5*,65*
CCc1nn(C(C)C(=O)Nc2cccc(C)c2C)c(=O)c2cc3occc3n12 (configuration not stated),-6,2,13,-1,16
CCc1ccc(OCc2nc(-c3ccccn3)no2)c(Br)c1,14,9,27,-4.6*,35
Oc1ccccc1C1=Nc2ncnn2C(c2ccc(F)cc2)C1 (configuration not stated),7,29,0,1.3,7

# Screening data: PubChem, several laboratories
